Measurements collected from several papers.
Protocols differ between the studies behind these lines.
GRM7: Metabotropic glutamate receptor 7 (GRM7, Homo sapiens, UniProt Q14831)
MTNR1B: Melatonin receptor type 1B (MTNR1B, Homo sapiens, UniProt P49286)

| Compound | target | test | conditions | measurement | result |
| --- | --- | --- | --- | --- | --- |
| C[C@H](C(=O)N[C@@H]1COc2ccccc2[C@H]1S(C)(=O)=O)c1ccc(F)cc1 | GRM7 | cAMP, agonist, luciferase |  | EC50 | 28 nM |
| CC1(C)[C@@H](O)CC[C@]2(C)[C@H]3C(=O)C=C4[C@@H]5C[C@@](C)(C(=O)O)CC[C@]5(C)CC[C@@]4(C)[C@]3(C)CC[C@@H]12 | Peroxiredoxin-1 (PRDX1, Homo sapiens, UniProt Q06830) | binding, SPR |  | Kd | 25000 nM |
| Cc1cc2nc3c(=O)[nH]c(=O)nc-3n(C[C@H](O)[C@H](O)[C@H](O)COP(=O)(O)OP(=O)(O)OC[C@H]3O[C@@H](n4cnc5c(N)ncnc54)[C@H](O)[C@@H]3O)c2cc1C | Transformer-2 protein homolog beta (Homo sapiens, UniProt P62995) | binding | lysate | Kd | 36 nM |
| C=C1CC[C@@H]2[C@](C)(CO)[C@H](O)CC[C@@]2(C)[C@@H]1C/C=C1/C(=O)OC[C@H]1O | UDP-glucuronosyltransferase 2B7 (UGT2B7, Homo sapiens, UniProt P16662) | enzyme activity, inhibitor | pH 7.4 | Ki | 5700 nM |
| CC(=O)c1cc([N+](=O)[O-])c(Sc2cccc(Cl)c2Cl)s1 | Cathepsin D (CTSD, Homo sapiens, UniProt P07339) | enzyme activity, inhibitor |  | EC50 | > 50000 nM |
| Clc1ccc(CNc2cccc(-c3nnc[nH]3)c2)c(Br)c1 | MTNR1B | cell-free assay |  | Ki | 1410 nM |
| COc1ccc2[nH]cc(CCNC(C)=O)c2c1I | MTNR1B | cAMP, agonist, TR-FRET |  | EC50 | 229 nM |
| COc1ccc(-c2nsc(NC(=O)[C@@H]3C[C@H]3C)c2C)cc1 | GRM7 | calcium signal, agonist |  | EC50 | > 16700 nM |
| COCC(CNC(C)=O)c1cccc2ccc(OC)cc12 (centres unmarked) | MTNR1B | β-arrestin recruitment, agonist |  | EC50 | 3.09 nM |
| O=C(O)CC[C@@H](O)C(=O)O | Protein phosphatase 3 catalytic subunit alpha (PPP3CA, Homo sapiens, UniProt Q08209) | binding, SPR |  | Kd | ~67000 nM |
| COc1cc(I)c2[nH]cc(CCNC(C)=O)c2c1 | MTNR1B | β-arrestin recruitment, agonist |  | EC50 | 60.3 nM |
| Cc1cc(Nc2cc3ncccc3c(N[C@@H]3C[C@H]4CC[C@@H](C3)N4CCC#N)n2)n[nH]1 | Cyclin-dependent kinase 7 (CDK7, Homo sapiens, UniProt P50613) | binding, competition with immobilised ligand |  | Kd | 860 nM |
| O=C(NCCc1cccc2ccccc12)C1CCC1 | MTNR1B | ligand displacement, radioligand | cell membranes | Ki | ~100 nM |
| COc1ccc2c(c1)C(=O)C1(Cc3ccccc3C1)O2 | Peptidyl-prolyl cis-trans isomerase NIMA-interacting 1 (PIN1, Homo sapiens, UniProt Q13526) | enzyme activity, inhibitor |  | Ki | 100000 nM |
